Experimental data reported in ChEMBL document CHEMBL2346581, “Increasing the efficiency of ligands for FK506-binding protein 51 by conformational control” (J Med Chem, 2013).

Key:
[1] = molecular target: T1, Peptidyl-prolyl cis-trans isomerase FKBP5 (Homo sapiens, UniProt Q13451); assay: Binding affinity to human FKBP51 by competitive fluorescence polarization assay
T1 sequence (Q13451 whole entry): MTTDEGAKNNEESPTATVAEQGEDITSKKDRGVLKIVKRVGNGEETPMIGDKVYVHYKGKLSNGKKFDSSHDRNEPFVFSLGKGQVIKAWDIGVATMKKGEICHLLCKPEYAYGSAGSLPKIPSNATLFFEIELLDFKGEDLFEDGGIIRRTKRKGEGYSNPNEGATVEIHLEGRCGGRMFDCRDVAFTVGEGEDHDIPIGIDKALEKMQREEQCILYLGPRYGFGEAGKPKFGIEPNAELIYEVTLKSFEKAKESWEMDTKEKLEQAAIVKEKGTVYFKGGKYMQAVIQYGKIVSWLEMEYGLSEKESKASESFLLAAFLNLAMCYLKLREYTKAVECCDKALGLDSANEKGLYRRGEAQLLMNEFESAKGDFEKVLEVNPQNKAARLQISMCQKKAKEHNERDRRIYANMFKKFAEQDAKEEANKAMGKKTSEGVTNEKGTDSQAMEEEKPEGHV
Method in brief: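 Competitive fluorescence polarization binding assay against the purified FK506-binding domain of human FKBP51, run per a previously described protocol. The read-out is K_i.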

[2] = molecular target: Peptidyl-prolyl cis-trans isomerase FKBP1A (Homo sapiens, UniProt P62942); assay: Binding affinity to FKBP12 (unknown origin) by competitive fluorescence polarization assay
Peptidyl-prolyl cis-trans isomerase FKBP1A, sequence (P62942 whole entry, the tested form may be a part): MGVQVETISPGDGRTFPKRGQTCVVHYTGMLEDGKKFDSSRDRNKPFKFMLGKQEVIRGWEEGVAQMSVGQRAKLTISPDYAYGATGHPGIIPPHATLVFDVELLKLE

[3] = molecular target: T1, Peptidyl-prolyl cis-trans isomerase FKBP5; assay: Binding affinity to human His-tagged FKBP51 FK1 domain (1 to 140) by isothermal titration calorimetric analysis
[4] = molecular target: T2, Peptidyl-prolyl cis-trans isomerase FKBP5 (Homo sapiens) (UniProt Q13451); assay: Binding affinity to FKBP51 (unknown origin) assessed as increase in [3H]-dexamethasone binding to glucocorticoid receptor
T2 sequence (whole entry): T1 sequence (Q13451 whole entry)
Method in brief: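 Reconstituted glucocorticoid receptor (GR) hormone-binding assay. GR-containing lysates were supplemented with purified FKBP51 and incubated with ³H-dexamethasone across a range of compound concentrations. Free ³H-dexamethasone was removed with charcoal–dextran, and GR-bound ³H-dexamethasone was then measured as the read-out.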

Ki [1] [µM]	Ki [2] [µM]	SMILES	Kd [3] [µM]	Activity [4]
> 100		COc1ccc(OCCOC(=O)C2CCCCN2S(=O)(=O)c2cc(Cl)cc(Cl)c2)cc1OC (stereo not given)		
0.08		C=CC[C@@H]1/C=C(\C)C[C@H](C)C[C@H](OC)[C@H]2O[C@@](O)(C(=O)C(=O)N3CCCC[C@H]3C(=O)O[C@H](/C(C)=C/[C@@H]3CC[C@@H](O)[C@H](OC)C3)[C@H](C)[C@@H](O)CC1=O)[C@H](C)C[C@@H]2OC [TACROLIMUS ANHYDROUS]		
18.1	0.5	COc1cc2c(c(OC)c1)[C@]1(C)C3CCC[C@@H](C(=O)N1CC2)N3C(=O)C(=O)c1cc(OC)c(OC)c(OC)c1		
0.003		CO[C@H]1C[C@@H]2CC[C@@H](C)[C@@](O)(O2)C(=O)C(=O)N2CCCC[C@H]2C(=O)O[C@H]([C@H](C)C[C@@H]2CC[C@@H](O)[C@H](OC)C2)CC(=O)[C@H](C)/C=C(\C)[C@@H](O)[C@@H](OC)C(=O)[C@H](C)C[C@H](C)/C=C/C=C/C=C/1C [SIROLIMUS]		
> 100		COc1ccc(OCCOC(=O)C2CCCCN2C(=O)C(=O)c2cc(OC)c(OC)c(OC)c2)cc1OC (stereo not given)		
		COc1ccc(OCCN2CC3CCCC(C2=O)N3S(=O)(=O)c2ccc3[nH]c(=O)sc3c2)cc1OC (stereo not given)	10.5	Dose-dependent effect
2.7		CCC(C)(C)C(=O)C(=O)N1CCCCC1C(=O)O[C@H](CCc1ccc(OC)c(OC)c1)c1cccc(OCC(=O)O)c1 (stereo not given in full)		
7.6		COc1ccc(OCCOC(=O)C2CCCCN2S(=O)(=O)c2ccc3[nH]c(=O)sc3c2)cc1OC (stereo not given)	3.3	Dose-dependent effect
> 100		CCOC(=O)C1CCCCN1S(=O)(=O)c1ccc2[nH]c(=O)sc2c1 (stereo not given)		
0.2		COc1ccc(CC[C@@H](OC(=O)C2CCCCN2S(=O)(=O)c2cc(Cl)c(O)c(Cl)c2)c2cccc(OCCN3CCOCC3)c2)cc1OC (stereo not given in full)		
> 100	2.1	COc1cc2c(c(OC)c1)[C@]1(C)C3CCC[C@@H](C(=O)N1CC2)N3S(=O)(=O)c1cc(Cl)c(O)c(Cl)c1		
> 100		COc1ccc(OCCOC(=O)C2CCCCN2S(=O)(=O)c2ccc3ncsc3c2)cc1OC (stereo not given)		
		COc1ccc(OCCN2CCC3CCCC(C2=O)N3S(=O)(=O)c2ccc3[nH]c(=O)sc3c2)cc1OC (stereo not given)	0.36	Dose-dependent effect
> 100	2.8	COc1cc2c(c(OC)c1)[C@]1(C)C3CCC[C@@H](C(=O)N1CC2)N3C(=O)C(=O)[C@]1(C)CCCC[C@H]1C		
> 100	27.7	CCC(C)(C)C(=O)C(=O)N1C2CCC[C@H]1C(=O)N1CCc3cc(OC)cc(OC)c3[C@]21C		
> 100	0.87	COc1cc2c(c(OC)c1)[C@]1(C)C3CCC[C@@H](C(=O)N1CC2)N3S(=O)(=O)c1cc(Cl)cc(Cl)c1		
13.8		COc1ccc(CC[C@@H](OC(=O)C2CCCCN2S(=O)(=O)c2cc(Cl)cc(Cl)c2)c2cccc(OCC(=O)O)c2)cc1OC (stereo not given in full)		

SMILES	Ki [1] [µM]	Ki [2] [µM]	Kd [3] [µM]	Activity [4]
CCN1CC2CCCC(C1=O)N2C(=O)C(=O)c1cc(OC)c(OC)c(OC)c1 (stereo not given)	> 100			
COc1ccc(OCCN2CCC3CCCC(C2=O)N3C(=O)C(=O)c2cc(OC)c(OC)c(OC)c2)cc1OC (stereo not given)	23.7			
COc1ccc(OCCN2CCC3CCCC(C2=O)N3S(=O)(=O)c2cc(Cl)cc(Cl)c2)cc1OC (stereo not given)	8.8			
COc1ccc(OCCN2CC3CCCC(C2=O)N3S(=O)(=O)c2cc(Cl)cc(Cl)c2)cc1OC (stereo not given)	1.2			
